GRK2 inh – inhibitors of human GRK2 displacing RNA aptamer | P25098 | bead flow cytometry, FAM-aptamer displacement from GRK2 | inhibition of aptamer binding, % at 10 µM | 0.59% of 330,000 active;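 active means inhibition of aptamer binding above 40%, roughly 3 SD of noise, on plates passing a quality check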;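 further: median bead fluorescence of bound FAM aptamer so fluorescent compounds give negative values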
LMPTP inh – blocks human LMPTP phosphatase; P24666; recombinant LMPTP-A, OMFP fluorogenic substrate, fluorescence intensity; inhibition, % at 20 µM; 0.22% of 360,000 active; AID 651560;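 active means compounds that cut the enzyme signal by at least half of the control window in the single-dose screen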;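 further: plate controls were DMSO wells with enzyme plus substrate for no effect and substrate without enzyme for full effect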
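Test system: LMPTP-A phosphatase enzyme. Amount: LMPTP-A at 0.625 nM final in the reaction. Reagent: OMFP substrate, 400 µM final. Times: 50 min at room temperature. Signal: endpoint fluorescence intensity from OMFP dephosphorylation. Read-out basis: % inhibition. Benchmarks: no-enzyme and uninhibited controls.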
Scp-1 inhibitor – blocks human Scp-1 phosphatase activity | Recombinant Scp1, phosphopeptide, malachite green phosphate absorbance | inhibition, % at 20 µM | 0.88% of 340,000 active;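 active means inhibition above about 50% at 20 µM, limit read from the data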;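 further: plate controls were DMSO wells with enzyme for no effect and wells lacking enzyme for full effect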
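Times: enzyme reaction 45 min at room temperature, colour 5 min, stabilisation 30 min. Material: SCP-1 catalytic fragment, aa 76-261. Medium: Acidic Tris acetate buffer with magnesium and detergent. Signal: colorimetric free-phosphate detection, absorbance 630 nm. Read-out basis: % inhibition of SCP-1 phosphate liberation. Reagent: Phosphorylated 17-residue peptide substrate.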
SUMO1-SIM PPI – SUMO1-SIM interaction modulation; P63165; SUMO1 binding to a labelled peptide, TR-FRET, 1 h; inhibition, % at 20 µM; 0.33% of 360,000 active; in the data active means inhibition above about 37%
Target sequence (P63165 whole entry, looked up): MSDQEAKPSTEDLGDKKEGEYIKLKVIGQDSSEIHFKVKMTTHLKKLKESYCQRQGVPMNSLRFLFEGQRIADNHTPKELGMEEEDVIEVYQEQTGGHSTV
DNMT1 block – blocks human DNA methyltransferase DNMT1. P26358. DNMT1 molecular beacon, Hinp1I cleavage, fluorescence. inhibition (reported as % activation of signal), % at 10 µM. 0.83% of 360,000 active. AID 588458; in the data active means inhibition above about 50%
STEP inh – blocks human striatal-enriched tyrosine phosphatase | P54829 | recombinant STEP, OMFP fluorogenic substrate, fluorescence | inhibition, % at 20 µM | 0.25% of 360,000 active | AID 588621;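 active means inhibition at 20 µM, scaled per plate between control wells, above about 37%, limit read from the data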;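 further: 0% = DMSO with enzyme and substrate and 100% = substrate only without enzyme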
Target sequence (P54829 whole entry, looked up): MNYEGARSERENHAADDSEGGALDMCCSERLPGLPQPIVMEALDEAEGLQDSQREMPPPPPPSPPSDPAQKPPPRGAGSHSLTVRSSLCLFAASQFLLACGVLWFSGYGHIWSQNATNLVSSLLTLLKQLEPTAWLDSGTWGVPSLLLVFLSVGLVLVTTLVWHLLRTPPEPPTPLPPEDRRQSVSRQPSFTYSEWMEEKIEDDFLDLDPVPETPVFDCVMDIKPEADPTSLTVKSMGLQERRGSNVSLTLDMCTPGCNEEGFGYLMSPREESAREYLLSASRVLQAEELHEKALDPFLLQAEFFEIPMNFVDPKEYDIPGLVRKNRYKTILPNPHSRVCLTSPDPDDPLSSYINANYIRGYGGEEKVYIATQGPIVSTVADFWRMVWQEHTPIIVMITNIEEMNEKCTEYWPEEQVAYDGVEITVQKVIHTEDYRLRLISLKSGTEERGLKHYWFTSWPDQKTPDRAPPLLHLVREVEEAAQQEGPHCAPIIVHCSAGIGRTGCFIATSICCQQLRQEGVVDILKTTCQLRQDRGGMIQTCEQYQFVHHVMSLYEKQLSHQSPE
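System: STEP phosphatase, cell-free reaction; Buffer or medium: Bis-Tris pH 6.0 buffer with DTT, detergent; Incubation: 20 min at room temperature, dark; Measured by: fluorescence, 480/540 nm.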
GRK2 CP1 – confirmation of human GRK2 inhibitors displacing RNA aptamer | shares compounds with GRK2 inh | bead-bound GRK2, FAM-aptamer displacement, flow cytometry | aptamer displacement, % at 10 µM | 4% of 2,000 active;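 active means aptamer displacement above 40%, near three times the noise of non-fluorescent compounds, on plates passing quality checks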;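 further: negative values mostly reflect intrinsic compound fluorescence rather than true enhancement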
FAM quench CP1 – counter-screen for GRK2 aptamer inhibitors: fluorescent aptamer quenchers | shares compounds with GRK2 inh | Carboxyfluorescein RNA aptamer on beads, flow cytometry quenching; stronger effect = lower value | fluorescence response (% of DMSO), % at 10 µM | 2,000 tested, under 10 active;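 active means compounds that quench the bead-bound fluorescent RNA probe, cutting fluorescence to under half of the solvent control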;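 further: counterscreen run without GRK2 so only probe quenching by compound is measured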
GRK2 confirm 2 – confirmation of human GRK2 inhibitors binding RNA aptamer site; inhibition of aptamer binding, % at 10 µM; AID 504782; shares compounds with GRK2 inh; 360 tested, under 10 active; bead-bound GRK2, FAM-aptamer displacement, flow cytometry;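 active means inhibition of aptamer binding above 40%, about triple the noise seen with nonglowing compounds, on plates passing quality control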;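 further: negative values mostly come from compounds that fluoresce themselves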
FAM quench SP – counter-screen for GRK2 binding hits: quenchers of fluorescent RNA aptamer | shares compounds with GRK2 inh | carboxyfluorescein RNA aptamer beads, flow cytometry quenching; stronger effect = lower value | fluorescence response vs DMSO, % at 10 µM | 360 tested, under 10 active;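 active means response vs DMSO under 50%, meaning signal dropped by over half, treated as fluorescence quencher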;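 further: labelled aptamer on streptavidin beads without GRK2 as a quench counter-screen; 100% = bead fluorescence of DMSO wells and lower means quenching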
The depositor's hits bear a star; nt = not tested or not shown. The list is not random: actives were taken first. Their share in the collection is about 2.2%.

SMILES	GRK2 inh	LMPTP inh	Scp-1 inhibitor	SUMO1-SIM PPI	DNMT1 block	STEP inh	GRK2 CP1	FAM quench CP1	others
O=[N+]([O-])c1cccc2c(S(=O)(=O)N3CCOCC3)cccc12	89.0*	20.8	32.3	-24.6	14.1	59.1*	14.2	100.1
COc1ccc(C2(CCN)CC(C)N(C)CC2C)cc1 (stereo unspecified)	0.0	-11.7	-12.3	2.6	-8.7	-9.8	nt	nt
CCc1cccc(C)c1NC(=O)CC1Oc2ccc(C)cc2NC1=O (stereo unspecified)	49.0*	-1.8	1.4	7.6	3.4	-2.8	nt	nt	GRK2 confirm 2=-0.5;FAM quench SP=101.0
C/C=C/C(=O)Nc1cccc(C2=NOC3(C2)C[C@@H](C(N)=O)N(C(=O)c2cc([N+](=O)[O-])cc([N+](=O)[O-])c2C)C3)c1 (stereo partly specified)	3.0	-2.3	1.6	-28.0	4.0	-2.9	nt	nt
O=C(COC(=O)c1cc([N+](=O)[O-])ccc1N1CCOCC1)c1ccccc1	0.0	-0.4	-9.0	-31.6	-0.3	-1.3	nt	nt
CCCn1c(CN2CCCCC2CC)nc2c1c(=O)n(C)c(=O)n2C (stereo unspecified)	47.0*	-0.3	-14.0	3.2	-2.9	0.2	0.9	99.6
COc1ccc(OC)c(NC(=O)CSc2nc3c(c(=O)n(C)c(=O)n3C)n2C)c1	74.0*	-0.6	-9.4	4.6	-2.0	2.8	-3.3	92.9
Cc1cc([N+](=O)[O-])cnc1N1CCOCC1	88.0*	-1.3	-3.7	-16.7	0.5	-1.1	1.4	115.5
C/C(=N\Nc1nc2ccccc2[nH]1)c1ccc(N2CCOCC2)cc1	52.0*	6.0	0.6	-10.5	-2.3	3.7	-0.4	100.7
Cc1cc(C)nc(/N=C2\NC(=O)CC(C(=O)O)N2CCc2c[nH]c3ccccc23)n1 (stereo unspecified)	60.0*	-3.9	-9.2	4.6	-3.9	0.0	-1.4	101.8
CC(=O)NC(c1ccc(F)c(F)c1)c1nc(-c2ccc3c(c2)OCO3)cs1 (stereo unspecified)	nt	0.2	nt	0.0	-3.4	2.6	nt	nt
Cc1ccc(S(=O)(=O)N2C[C@H]3[C@H]4C(=O)N(C)C(=O)[C@H]4CC(=O)[C@H]3[C@@H]2c2ccccc2F)cc1	nt	-0.6	nt	0.4	-0.2	-0.9	nt	nt
O=C(c1cccc2ccccc12)C1CCCN(C(=O)c2ccc(N3CCOCC3)cc2)C1 (stereo unspecified)	3.0	-0.2	-1.1	-8.2	8.3	-1.3	-2.2	100.3
CC(C)(C)OC(=O)N1CCC(c2cc(=O)n3[nH]c(-c4ccc(Cl)cc4)cc3n2)CC1	88.0*	-1.1	-12.9	21.7	-3.2	-0.8	-25.9	94.1
Cn1c(SCC(=O)NCc2ccco2)nnc1-c1cccs1	86.0*	-1.5	-3.6	2.0	-0.4	-2.2	3.1	99.6
CC1(C(=O)NCc2cccnc2)CCN1C(=O)Cc1cccs1 (stereo unspecified)	nt	-0.5	nt	4.6	-1.8	2.9	nt	nt
Cc1ccc2c(c1)n([O-])c1c([n+]2=O)CCCC1	52.0*	0.5	-4.8	-8.9	-7.9	-4.1	-5.0	103.0
CC(C)Cc1cc(C(=O)Nc2ccc3c(c2)OCO3)no1	74.0*	-0.3	-8.4	6.4	-4.4	-2.6	-17.5	94.4
COc1ccccc1NC(=O)CCC(=O)OCc1ccc(Cl)cc1	97.0*	-0.1	-6.0	2.8	-1.7	-2.8	2.0	111.5
O=C(NCc1ccc(Cl)cc1)c1cc(S(=O)(=O)N2CCCCC2)c[nH]1	43.0*	1.2	-9.8	-2.8	-32.8	-0.2	2.2	96.3
O=C(NN1CCOCC1)c1ccc(Br)s1	69.0*	-0.3	-5.2	0.1	0.4	-2.0	0.3	101.7
Cc1ccc(Cl)cc1NC(=S)N(CCCN1CCN(C)CC1)Cc1cccs1	0.0	-0.3	-0.8	-2.4	4.3	-1.1	nt	nt
CN(C)Cc1csc(NC(=O)Nc2ccccc2Oc2ccccc2)n1	nt	0.2	nt	-3.3	-4.0	2.7	nt	nt
CCc1c(C(=O)NN2C(=O)C3CCCCC3C2=O)csc1C (stereo unspecified)	0.0	-0.9	-7.3	-0.1	-1.7	-3.6	nt	nt
O=C(Nc1cc(Cl)ccc1N1CCOCC1)c1ccc(N2CCCCC2)c([N+](=O)[O-])c1	42.0*	3.3	0.8	-5.8	-2.0	5.0	nt	nt	GRK2 confirm 2=-10.7;FAM quench SP=106.0
SMILES	GRK2 inh	LMPTP inh	Scp-1 inhibitor	SUMO1-SIM PPI	DNMT1 block	STEP inh	GRK2 CP1	FAM quench CP1	others
Cc1ccc(CN2C(=O)C(C)Sc3ccc(C#N)cc32)cc1 (stereo unspecified)	nt	-0.5	nt	0.3	-3.3	-0.4	nt	nt
O=C(CC1CC1)Nc1ccc2c(c1)[C@H]1C[C@H](CC(=O)N3CCc4ccccc4C3)O[C@@H](CO)[C@H]1O2	nt	-2.0	nt	1.0	8.0	-1.6	nt	nt
Cc1cc2cc(CNC(=O)c3ccc4c(c3)OCO4)ccc2n1C	22.0	55.2*	-1.0	-22.1	-4.7	0.5	4.5	94.3
COc1ccc(NC(=O)c2sc3nc(C)cc(C)c3c2N)cc1	0.0	0.1	-1.9	-30.9	-1.1	0.6	nt	nt
O=C(N/N=C/c1cccc(OC(=O)c2ccc3c(c2)OCO3)c1)c1cncc(Br)c1	1.0	-1.4	-2.1	-2.7	3.3	1.5	nt	nt
Cc1nc2cc(C(=O)N3CCc4ccccc43)ccc2n1-c1ccc(F)c(F)c1	93.0*	0.4	-3.9	-0.8	-1.8	1.4	nt	nt	GRK2 confirm 2=-12.4;FAM quench SP=100.0
Cc1ccc(NCC(=O)N/N=C/c2cccc(Br)c2)cc1	1.0	3.4	2.0	0.5	3.6	-2.0	nt	nt
N#CC1c2ccccc2-c2ccccc2N1C(=O)c1ccccc1 (stereo unspecified)	nt	1.0	nt	4.4	-0.9	-0.3	nt	nt
CCCCOC(=O)Cn1c(=O)oc2ccc(C)cc21	0.0	-1.8	-8.4	-0.6	0.1	-1.5	nt	nt
O=C(NC1CCCC1)C1c2ccccc2OCC(=O)N1Cc1ccco1 (stereo unspecified)	nt	-1.2	nt	3.4	nt	nt	nt	nt
O=C(Nc1cccc(-c2ccc(N3CCOCC3)nn2)c1)c1ccc(F)cc1F	0.0	1.6	1.2	-2.3	0.4	4.8	6.6	99.5
CN1C(=O)S/C(=C/c2cccn2-c2cccc(C(=O)O)c2)C1=O	1.0	0.9	6.7	-13.2	21.3	9.9	nt	nt
Fc1cccc(Nc2ncnc3sc4c(c23)CCC4)c1	94.0*	-2.1	-3.9	4.8	-0.3	-2.5	nt	nt	GRK2 confirm 2=-13.3;FAM quench SP=101.0
COC(=O)[C@]12CCCCC=C1N(CCC1=CCCCC1)C(=O)[C@H](CC(=O)N1CCCCC1)C2	nt	0.6	nt	3.1	nt	nt	nt	nt
